Reference: ChEMBL document CHEMBL1144067, “Cancer chemopreventive agents (antitumor-promoters) from Ajuga decumbens” (J Nat Prod, 1999)

What was measured:
[1] = Cytotoxicity against human Raji cells assessed as cell viability at 100 molar ratio after 48 hrs; assay type: cell-based; settings: read-out: Activity
Method in brief: (§1)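 Raji cells (EBV genome-carrying, Burkitt's lymphoma-derived) grown in RPMI-1640 and incubated 48 h at 37 °C with 4 mmol n-butyric acid, 32 pmol TPA (20 ng/mL) and test agent at 10–1000 mol ratio/TPA (0.32–32 nmol). Viability given as percentage of Raji cells; n = 3, ±S.D.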

[2] = test system: Raji; assay: Inhibition of 12-O-tetradecanoylphorbol-13-acetate induced EBV-early antigen activation in human Raji cells at 10 molar ratio relative to control; assay type: cell-based; settings: human gammaherpesvirus 4
Method in brief: (§2)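 Raji cells in RPMI-1640 treated 48 h at 37 °C with n-butyric acid (4 mmol), TPA (32 pmol = 20 ng/mL) and test agent at 10, 100, 500 or 1000 mol ratio/TPA (0.32–32 nmol). EA-positive cells in smears detected by indirect immunofluorescence; induction expressed relative to TPA positive control (100%), n = 3, ±S.D.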

[3] = Cytotoxicity against human Raji cells assessed as cell viability at 500 molar ratio after 48 hrs; assay type: cell-based; settings: read-out: Activity; method in brief: as §1
[4] = test system: Raji; assay: Inhibition of 12-O-tetradecanoylphorbol-13-acetate induced EBV-early antigen activation in human Raji cells at 100 molar ratio relative to control; assay type: cell-based; settings: human gammaherpesvirus 4; method in brief: as §2
[5] = test system: Raji; assay: Inhibition of 12-O-tetradecanoylphorbol-13-acetate induced EBV-early antigen activation in human Raji cells at 1000 molar ratio relative to control; assay type: cell-based; settings: human gammaherpesvirus 4; method in brief: as §2
[6] = Cytotoxicity against human Raji cells assessed as cell viability at 10 molar ratio after 48 hrs; assay type: cell-based; settings: read-out: Activity; method in brief: as §1
[7] = test system: Raji; assay: Inhibition of 12-O-tetradecanoylphorbol-13-acetate induced EBV-early antigen activation in human Raji cells at 500 molar ratio relative to control; assay type: cell-based; settings: human gammaherpesvirus 4; method in brief: as §2
[8] = Cytotoxicity against human Raji cells assessed as cell viability at 1000 molar ratio after 48 hrs; assay type: cell-based; settings: read-out: Activity; method in brief: as §1
[9] = test system: Mus musculus; assay: Inhibition of DMBA-induced/TPA-promoted carcinogenesis in mouse assessed as number of skin papillomas per mouse at 85 nmol administered twice weekly after 1 week of initiation for 20 weeks; assay type: functional
Method in brief: (§3)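 Female SPF ICR mice, 6 weeks old, 15 per group, backs shaved; single topical DMBA initiation (100 μg, 390 nmol) in 0.1 mL acetone. From 1 week after, promotion with TPA 1.7 nmol twice weekly, plus 85 nmol test agent. Papilloma incidence and number per mouse monitored weekly for 20 weeks.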

[10] = test system: Mus musculus; assay: Inhibition of DMBA-induced/TPA-promoted carcinogenesis in mouse assessed as number of skin papillomas per mouse at 85 nmol administered twice weekly after 1 week of initiation for 10 weeks; assay type: functional; method in brief: as §3
[11] = test system: Mus musculus; assay: Inhibition of DMBA-induced/TPA-promoted carcinogenesis in mouse assessed as number of mouse bearing papillomas at 85 nmol administered twice weekly after 1 week of initiation for 10 weeks; assay type: functional; design: scale not given: the % may be the effect or the level left; method in brief: as §3
[12] = test system: Mus musculus; assay: Inhibition of DMBA-induced/TPA-promoted carcinogenesis in mouse assessed as number of mouse bearing papillomas at 85 nmol administered twice weekly after 1 week of initiation for 8 weeks; assay type: functional; design: scale not given: the % may be the effect or the level left; method in brief: as §3
[13] = test system: Mus musculus; assay: Inhibition of DMBA-induced/TPA-promoted carcinogenesis in mouse assessed as number of mouse bearing papillomas at 85 nmol administered twice weekly after 1 week of initiation for 17 weeks; assay type: functional; design: scale not given: the % may be the effect or the level left; method in brief: as §3
[14] = test system: Mus musculus; assay: Toxicity in 4NQO-induced/glycerol-promoted carcinogenesis mouse model assessed change in body weight at 1.27 mg/week administered twice weekly after 5 weeks of initiation for 22 weeks; assay type: organism-based; settings: in vivo
Method in brief: (§4)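 Female ICR mice in the 4NQO (0.3 mg s.c.)-initiated, 8% glycerol drinking-water-promoted lung model, 15 per group, test agent at 0.0025% or 0.005%. Body weight recorded at end of the 22-week promotion period.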

[15] = test system: Mus musculus; assay: Inhibition of 4NQO-induced/glycerol-promoted carcinogenesis in mouse assessed number of pulmonary tumors per mouse at 1.27 mg/week administered twice weekly after 5 weeks of initiation for 22 weeks; assay type: functional
Method in brief: (§5)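 Female SPF ICR mice (6 weeks old), 15 per group. Initiation by single s.c. injection of 0.3 mg 4NQO in olive oil–cholesterol (20:1); promotion with 8% glycerol in drinking water ad libitum, test agent given at 0.0025% or 0.005%. Killed by cervical dislocation after 22-week promotion; pulmonary tumors counted per lobe under dissecting microscope. Student's t-test vs 4NQO + glycerol group.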

[16] = test system: Mus musculus; assay: Inhibition of 4NQO-induced/glycerol-promoted carcinogenesis in mouse assessed number of mouse with pulmonary tumors at 2.54 mg/week administered twice weekly after 5 weeks of initiation for 22 weeks; assay type: functional; design: scale not given: the % may be the effect or the level left; method in brief: as §5
[17] = test system: Mus musculus; assay: Inhibition of 4NQO-induced/glycerol-promoted carcinogenesis in mouse assessed number of mouse with pulmonary tumors at 1.27 mg/week administered twice weekly after 5 weeks of initiation for 22 weeks; assay type: functional; design: scale not given: the % may be the effect or the level left; method in brief: as §5
[18] = test system: Mus musculus; assay: Toxicity in 4NQO-induced/glycerol-promoted carcinogenesis mouse model assessed change in body weight at 2.54 mg/week administered twice weekly after 5 weeks of initiation for 22 weeks; assay type: organism-based; settings: in vivo; method in brief: as §4
[19] = test system: Mus musculus; assay: Inhibition of 4NQO-induced/glycerol-promoted carcinogenesis in mouse assessed number of pulmonary tumors per mouse at 2.54 mg/week administered twice weekly after 5 weeks of initiation for 22 weeks; assay type: functional; method in brief: as §5

| Compound | viability at 48 h, 100 molar ratio [1] [%] | EBV-EA activation relative to TPA control [2] [%] | viability at 48 h, 500 molar ratio [3] [%] | EBV-EA induction remaining (% of TPA control) [4] [%] | EBV-EA induction remaining (% of TPA control) [5] [%] | viability at 48 h, 10 molar ratio [6] [%] | EBV-EA induction remaining (% of TPA control) [7] [%] | viability at 48 h, 1000 molar ratio [8] [%] | Activity [9] | Activity [10] | Activity [11] [%] | Activity [12] [%] | Activity [13] [%] | Activity [14] | Activity [15] | Activity [16] [%] | Activity [17] [%] | Activity [18] | Activity [19] |
| --- | --- | --- | --- | --- | --- | --- | --- | --- | --- | --- | --- | --- | --- | --- | --- | --- | --- | --- | --- |
| CC(=O)OC[C@@]12[C@@H](OC(C)=O)C[C@@H](C)[C@](C)(C[C@H](OC(C)=O)C3=CC(=O)OC3)[C@H]1[C@H](OC(C)=O)CC[C@]21CO1 [AJUGAPANTIN A] | > 80 | 100 | > 80 | 79.2 | 10.6 | > 80 | 54.7 | 70 | – | – | – | – | – | – | – | – | – | – | – |
| CC1(C)[C@@H](O)CC[C@]2(C)[C@H]3C(=O)C=C4[C@@H]5C[C@@](C)(C(=O)O)CC[C@]5(C)CC[C@@]4(C)[C@]3(C)CC[C@@H]12 [ENOXOLONE] | – | – | – | – | – | – | – | – | 9 | 4 | – | – | – | – | – | – | – | – | – |
| C/C=C(/C)C(=O)O[C@@H](C[C@@]1(C)[C@H](C)C[C@H](OC(C)=O)[C@]2(COC(C)=O)[C@@H]1[C@H](OC(=O)/C(C)=C\C)CC[C@]21CO1)C1=CC(=O)OC1 | > 80 | 100 | > 80 | 71.5 | 18.4 | > 80 | 47.2 | 70 | – | – | – | – | – | – | – | – | – | – | – |
| CCC1=C(C)C(=O)O[C@@H]([C@](C)(O)[C@H]2CC[C@@]3(O)C4=CC(=O)[C@@H]5C[C@@H](O)[C@@H](O)C[C@]5(C)[C@H]4CC[C@]23C)C1 | > 80 | 100 | > 80 | 81 | 17.5 | > 80 | 58.2 | 60 | – | – | – | – | – | – | – | – | – | – | – |
| CC(C)(O)CC[C@@H](O)[C@@](C)(O)[C@H]1CC[C@@]2(O)C3=CC(=O)[C@@H]4C[C@@H](O)[C@@H](O)C[C@]4(C)[C@H]3CC[C@]12C | > 80 | 100 | > 80 | 90.1 | 0 | > 80 | 73.7 | 70 | – | – | – | – | – | – | – | – | – | – | – |
| C[C@@H]1C(=O)O[C@H](C)[C@H]1C[C@@H](O)[C@](C)(O)[C@H]1CC[C@@]2(O)C3=CC(=O)[C@]4(O)C[C@@H](O)[C@@H](O)C[C@]4(C)[C@H]3CC[C@]12C | > 80 | 100 | > 80 | 80.2 | 0 | > 80 | 51.9 | 70 | – | – | – | – | – | – | – | – | – | – | – |
| C[C@@H]1C(=O)O[C@H](C)[C@H]1C[C@@H](O)[C@](C)(O)[C@H]1CC[C@@]2(O)C3=CC(=O)[C@@H]4C[C@@H](O)[C@@H](O)C[C@]4(C)[C@H]3CC[C@]12C [CYASTERONE] | > 80 | 94.6 | > 80 | 75.2 | 0 | > 80 | 36.2 | 70 | 7 | 2.5 | 60 | 43 | 80 | – | – | – | – | – | – |
| CC(=O)O[C@@]1(C)C[C@@H](O)[C@]2(O)C=CO[C@@H](O[C@@H]3O[C@H](CO)[C@@H](O)[C@H](O)[C@H]3O)[C@@H]21 | > 80 | 89.5 | > 80 | 62.6 | 0 | > 80 | 19.9 | – | 6 | 2 | 20 | 10 | 80 | Non-toxic | 1.1 | 46.6 | 53.3 | Non-toxic | 0.9 |
| COc1cc(C(=O)O)ccc1O [VANILLIC ACID] | > 80 | 90.2 | > 80 | 73.9 | 0 | > 80 | 46.2 | 60 | – | – | – | – | – | – | – | – | – | – | – |
| C/C=C(/C)C(=O)O[C@@H]1CC[C@]2(CO2)[C@]2(COC(C)=O)[C@@H](OC(C)=O)C[C@@H](C)[C@](C)(C[C@H](OC(C)=O)C3=CC(=O)OC3)[C@@H]12 | > 80 | 100 | > 80 | 73.5 | 0 | > 80 | 42.6 | 60 | – | – | – | – | – | – | – | – | – | – | – |
| O=c1cc(-c2ccc(O)cc2)oc2cc(O)cc(O)c12 [APIGENIN] | > 80 | 100 | > 80 | 83.7 | 31.5 | > 80 | 65.9 | 50 | – | – | – | – | – | – | – | – | – | – | – |
